# Measured values from different studies.
# Protocols differ between the studies behind these lines.
# Neuronal acetylcholine receptor subunit alpha-4/beta-2: Neuronal acetylcholine receptor subunit alpha-4/beta-2 (Mus musculus, UniProt O70174+Q9ERK7)
# HTR7: 5-hydroxytryptamine receptor 7 (HTR7, Homo sapiens, UniProt P34969)
# Long-chain-fatty-acid--AMP ligase FadD28: Long-chain-fatty-acid--AMP ligase FadD28 (Mycobacterium tuberculosis, UniProt P9WQ59)
SMILES,target,test,conditions,measurement,value
CN1[C@@H]2CC[C@H]1C=C(c1cncc(Br)c1)C2,Neuronal acetylcholine receptor subunit alpha-4/beta-2,"ligand displacement, radioligand",cell membranes,Ki,0.00231 µM
CC[C@@H](CO)NC(=O)[C@@H]1C=C2c3cccc4c3c(cn4C)C[C@H]2N(C)C1,HTR7,"ligand displacement, radioligand",cell membranes,Ki,0.032 µM
CCCCCCCCCCCC(=O)NS(=O)(=O)OC[C@H]1O[C@@H](n2cnc3c(N)ncnc32)[C@H](O)[C@@H]1O,Long-chain-fatty-acid--AMP ligase FadD28,"enzyme activity, inhibitor",,Ki,6 µM
CCCCCCCCCCCCCC(=O)NS(=O)(=O)OC[C@H]1O[C@@H](n2cnc3c(N)ncnc32)[C@H](O)[C@@H]1O,Long-chain-fatty-acid--AMP ligase FadD28,"binding, ITC",,Kd,0.365 µM
CNC(C)C/C=C/c1cncc(C#Cc2ccccc2)c1 (stereo not drawn),Neuronal acetylcholine receptor subunit alpha-4/beta-2,"ligand displacement, radioligand",cell membranes,Ki,0.134 µM
CCCCCCCCCCCCCC(=O)NS(=O)(=O)OC[C@H]1O[C@@H](n2cnc3c(N)nc(C#CCOCCOCCOCCNC(=O)c4ccc(C(=O)O)c(-c5c6ccc(=[N+](C)C)cc-6oc6cc(N(C)C)ccc56)c4)nc32)[C@H](O)[C@@H]1O,Long-chain-fatty-acid--AMP ligase FadD28,"binding, FP",,Kd,0.245 µM
FC(F)(F)c1cccc(N2CCNCC2)c1,HTR7,"ligand displacement, radioligand",cell membranes,Ki,1.62 µM
N#Cc1ccc(C(=O)NOCc2ccc(C(F)(F)F)cc2)cc1,"NAD-dependent protein deacylase sirtuin-6 (SIRT6, Homo sapiens, UniProt Q8N6T7)","enzyme activity, inhibitor, fluorescence",,IC50,14.9 µM
CN(C)CCc1c[nH]c2ccccc12,HTR7,"ligand displacement, radioligand",,Ki,0.21 µM
